Data reported in ChEMBL document CHEMBL3351655, “Scaffold decoration at positions 5 and 8 of 1,2,4-triazolo[1,5-c]pyrimidines to explore the antagonist profiling on adenosine receptors: a preliminary structure-activity relationship study” (J Med Chem, 2014).

Experiments:
Adenosine receptor A3 = molecular target: T1, Adenosine receptor A3 (Homo sapiens, UniProt P0DMS8); assay: Displacement of [3H]NECA from human adenosine A3 receptor expressed in CHO cells; format: cell-based
T1 sequence (P0DMS8 whole entry): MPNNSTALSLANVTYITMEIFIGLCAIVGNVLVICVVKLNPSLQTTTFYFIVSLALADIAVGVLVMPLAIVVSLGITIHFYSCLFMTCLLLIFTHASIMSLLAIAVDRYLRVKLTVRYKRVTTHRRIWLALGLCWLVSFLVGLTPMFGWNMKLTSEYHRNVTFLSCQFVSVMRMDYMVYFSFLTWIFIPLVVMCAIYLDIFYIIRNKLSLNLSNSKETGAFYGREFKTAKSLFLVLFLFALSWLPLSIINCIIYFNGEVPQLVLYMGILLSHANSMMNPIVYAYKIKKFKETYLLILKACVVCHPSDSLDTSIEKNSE
Summary of the method: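 Radioligand [³H]NECA was used on membranes from stably transfected CHO cells, prepared by a 1000g clearing spin then pelleting at 100 000g. Pellets were resuspended in binding buffer, frozen in liquid nitrogen and stored. Nonspecific binding was defined with 100 μM R-PIA.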

Adenosine receptor A2b = molecular target: T2, Adenosine receptor A2b (Homo sapiens, UniProt P29275); assay: Antagonist activity at human adenosine A2B receptor expressed in CHO cells assessed as inhibition of NECA-stimulated adenylyl cyclase activity; format: functional, cell-based
T2 sequence (P29275 whole entry): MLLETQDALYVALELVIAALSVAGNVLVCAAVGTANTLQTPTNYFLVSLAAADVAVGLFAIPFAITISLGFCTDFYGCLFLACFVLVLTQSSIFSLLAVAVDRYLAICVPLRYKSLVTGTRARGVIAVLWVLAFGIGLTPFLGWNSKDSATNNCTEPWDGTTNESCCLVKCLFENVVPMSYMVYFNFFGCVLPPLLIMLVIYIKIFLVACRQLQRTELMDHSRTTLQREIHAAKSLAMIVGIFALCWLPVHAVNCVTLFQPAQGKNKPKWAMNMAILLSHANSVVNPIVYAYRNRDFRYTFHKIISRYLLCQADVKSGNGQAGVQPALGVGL
Summary of the method: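 Membranes from stably transfected CHO cells, made with a single high-speed centrifugation of the homogenate. Incubated 20 min with about 150 000 cpm [α-³²P]ATP, in a mixture without EGTA and NaCl. IC50 for concentration-dependent inhibition of NECA-stimulated adenylyl cyclase was fitted with the Hill equation and converted to Ki by Cheng–Prusoff.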

CHO [1] = assay: Selectivity ratio of Ki for human adenosine A1 receptor expressed in CHO cells to Ki for human adenosine A2A receptor expressed in CHO cells; format: cell-based
CHO [2] = assay: Selectivity ratio of Ki for human adenosine A2A receptor expressed in CHO cells to Ki for human adenosine A3 receptor expressed in CHO cells; format: cell-based
[3] = molecular target: Adenosine receptors; A1 & A3 (Homo sapiens) (UniProt P30542+P0DMS8); assay: Selectivity ratio of Ki for human adenosine A1 receptor expressed in CHO cells to Ki for human adenosine A3 receptor expressed in CHO cells; format: cell-based
Adenosine receptor A1 = molecular target: T3, Adenosine receptor A1 (Homo sapiens, UniProt P30542); assay: Displacement of [3H]CCPA from human adenosine A1 receptor expressed in CHO cells; format: cell-based
T3 sequence (P30542 whole entry): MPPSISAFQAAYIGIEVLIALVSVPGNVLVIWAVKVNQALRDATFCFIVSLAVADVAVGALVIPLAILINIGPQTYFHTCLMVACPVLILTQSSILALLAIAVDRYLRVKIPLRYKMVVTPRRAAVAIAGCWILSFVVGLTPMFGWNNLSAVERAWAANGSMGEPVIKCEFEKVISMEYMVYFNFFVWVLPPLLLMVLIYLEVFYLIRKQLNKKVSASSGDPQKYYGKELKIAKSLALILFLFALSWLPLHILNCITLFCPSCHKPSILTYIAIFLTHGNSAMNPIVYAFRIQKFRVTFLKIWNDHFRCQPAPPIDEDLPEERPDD
Summary of the method: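 Stably transfected CHO cells were homogenised and spun at 1000g to remove nuclei and fragments. Membranes were then pelleted at 100 000g, resuspended in binding buffer, frozen in liquid nitrogen and stored. Radioligand was [³H]CCPA, with nonspecific binding defined by 1 mM theophylline.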

Adenosine receptor A2a = Adenosine receptor A2a (Homo sapiens, UniProt P29274); assay: Displacement of [3H]NECA from human adenosine A2A receptor expressed in CHO cells; format: cell-based
Adenosine receptor A2a, sequence (P29274 whole entry): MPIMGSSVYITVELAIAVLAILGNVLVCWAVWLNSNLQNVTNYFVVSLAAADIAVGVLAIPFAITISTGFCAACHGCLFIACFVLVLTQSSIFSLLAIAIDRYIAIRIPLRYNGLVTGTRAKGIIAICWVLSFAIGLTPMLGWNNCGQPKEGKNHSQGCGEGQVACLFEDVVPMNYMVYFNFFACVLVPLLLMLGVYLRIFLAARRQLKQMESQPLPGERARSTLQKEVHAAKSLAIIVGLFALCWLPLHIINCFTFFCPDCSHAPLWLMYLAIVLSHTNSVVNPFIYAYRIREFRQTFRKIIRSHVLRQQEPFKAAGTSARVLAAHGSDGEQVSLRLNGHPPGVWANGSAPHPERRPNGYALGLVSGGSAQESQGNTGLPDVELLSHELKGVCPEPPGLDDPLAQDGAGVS

| Compound | Ki (Adenosine receptor A3) [nM] | Ki (Adenosine receptor A2b) [nM] | Ratio Ki [3] | Ki (Adenosine receptor A1) [nM] | Ki (Adenosine receptor A2a) [nM] | Ratio Ki (CHO [1]) | Ratio Ki (CHO [2]) |
| --- | --- | --- | --- | --- | --- | --- | --- |
| O=C(O)c1cnc(NCc2ccc(Cl)cc2)n2nc(-c3ccco3)nc12 | 11600 | > 30000 | > 8.62 | > 100000 | > 100000 | – | > 8.62 |
| COc1ccc(CNc2ncc(C(=O)NCCc3ccccc3)c3nc(-c4ccco4)nn23)cc1OC | 87.7 | > 30000 | 4.39 | 385 | 65.2 | 5.9 | 0.74 |
| CCOC(=O)c1cnc(N2CCOCC2)n2nc(-c3ccco3)nc12 | 8700 | > 10000 | > 11.5 | > 100000 | 17600 | > 5.68 | 2.02 |
| CCOC(=O)c1cnc(NCc2ccc(C)cc2)n2nc(-c3ccco3)nc12 | 56.1 | 10000 | 23.9 | 1340 | 122 | 11 | 2.17 |
| O=C(O)c1cnc(NCc2ccccc2)n2nc(-c3ccco3)nc12 | 2230 | > 10000 | 2.28 | 5090 | 3660 | 1.39 | 1.64 |
| O=C(O)c1cnc(NC(c2ccccc2)c2ccccc2)n2nc(-c3ccco3)nc12 | 2070 | > 30000 | 1.18 | 2450 | > 100000 | < 0.02 | > 48 |
| CCOC(=O)c1cnc(NC(=O)Nc2ccccc2)n2nc(-c3ccco3)nc12 | 357 | 1900 | 0.9 | 322 | 4.82 | 66.8 | 0.01 |
| CNc1ncc(C(=O)O)c2nc(-c3ccco3)nn12 | 15900 | > 10000 | > 6.29 | > 100000 | > 100000 | – | > 6.29 |
| CNC(=O)c1cnc(NC(=O)Cc2ccccc2)n2nc(-c3ccco3)nc12 | 1190 | 4840 | 0.25 | 296 | 12.4 | 23.9 | 0.01 |
| O=C(O)c1cnc(NCc2ccc(F)cc2)n2nc(-c3ccco3)nc12 | 14000 | > 30000 | > 7.14 | > 100000 | 6390 | > 15.6 | 0.46 |
| CCOC(=O)c1cnc(NCc2ccc(-c3ccccc3)cc2)n2nc(-c3ccco3)nc12 | 875 | > 30000 | 1.02 | 890 | 187 | 4.76 | 0.21 |
| CCCCC(CC)CNc1ncc(C(=O)O)c2nc(-c3ccco3)nn12 (centres undefined) | 16400 | > 10000 | 0.11 | 1780 | 33800 | 0.05 | 2.06 |
| CCOC(=O)c1cnc(NCc2ccccc2)n2nc(-c3ccco3)nc12 | 10 | 2510 | 94 | 940 | 32 | 29.4 | 3.2 |
| O=C(O)c1cnc(NCC2CCCCC2)n2nc(-c3ccco3)nc12 | 15800 | > 10000 | 0.17 | 2740 | 33900 | 0.08 | 2.14 |
| CCOC(=O)c1cnc(NC2CCCCCC2)n2nc(-c3ccco3)nc12 | 321 | > 10000 | 0.72 | 231 | 235 | 0.98 | 0.73 |
| CCOC(=O)c1cnc(NCc2ccc(Cl)cc2)n2nc(-c3ccco3)nc12 | 56.8 | 1630 | 15.2 | 866 | 73.2 | 11.8 | 1.29 |
| CNC(=O)c1cnc(NC(=O)Nc2ccccc2)n2nc(-c3ccco3)nc12 | 730 | 1180 | 0.17 | 126 | 5.76 | 21.9 | 0.01 |
| CNC(=O)c1cnc(NC(=O)NC2CCCCC2)n2nc(-c3ccco3)nc12 | 18700 | > 30000 | 0.48 | 8990 | 1520 | 5.91 | 0.08 |
| COc1ccc(CNc2ncc(C(=O)O)c3nc(-c4ccco4)nn23)cc1OC | 159 | > 30000 | 6.02 | 958 | 5320 | – | 33.4 |
| COc1ccc(CCCn2ncc3c2nc(N)n2nc(-c4ccco4)nc32)cc1 | > 10000 | > 10000 | – | 1110 | – | – | – |

Continued, in another order:

| Ki (Adenosine receptor A3) [nM] | Ki (Adenosine receptor A2b) [nM] | Ratio Ki [3] | Ki (Adenosine receptor A1) [nM] | Ki (Adenosine receptor A2a) [nM] | Compound | Ratio Ki (CHO [1]) | Ratio Ki (CHO [2]) |
| --- | --- | --- | --- | --- | --- | --- | --- |
| 11.7 | > 3000 | 6.42 | 75.2 | 28.9 | CCOC(=O)c1cnc(NC2CCC2)n2nc(-c3ccco3)nc12 | 2.6 | 2.47 |
| 9.46 | 10000 | 4.23 | 40 | 103 | CCOC(=O)c1cnc(NC(C)C)n2nc(-c3ccco3)nc12 | 0.39 | 10.9 |
| 131 | > 10000 | 1.08 | 141 | 58.9 | CCOC(=O)c1cnc(NC2CCCCC2)n2nc(-c3ccco3)nc12 | 2.39 | 0.45 |
| 2640 | > 30000 | 2.17 | 5720 | 9500 | CCOC(=O)c1cnc(SC)n2nc(-c3ccco3)nc12 | 0.6 | 3.6 |
| 105 | > 10000 | 21.6 | 2270 | 292 | CCOC(=O)c1cnc(NCCOC)n2nc(-c3ccco3)nc12 | 7.77 | 2.78 |
| 275 | > 10000 | 48.7 | 13400 | 6480 | CCOC(=O)c1cnc(N(C)C)n2nc(-c3ccco3)nc12 | 2.07 | 23.6 |
| 1190 | > 10000 | 5.47 | 6510 | 210 | CCOC(=O)c1cnc(NOC)n2nc(-c3ccco3)nc12 | 31 | 0.18 |
| 3.3 | 3060 | 49.1 | 162 | 50.3 | CCNc1ncc(C(=O)OCC)c2nc(-c3ccco3)nn12 | 3.22 | 15.2 |
| 24.4 | 7150 | 1.87 | 45.6 | 44.4 | CCOC(=O)c1cnc(NCC(C)C)n2nc(-c3ccco3)nc12 | 1.03 | 1.82 |
| 238 | 1110 | 0.78 | 185 | 3.32 | CCOC(=O)c1cnc(N)n2nc(-c3ccco3)nc12 | 55.7 | 0.01 |
| 39.3 | > 10000 | 29.3 | 1150 | 215 | CCCCC(CC)CNc1ncc(C(=O)OCC)c2nc(-c3ccco3)nn12 (centres undefined) | 5.35 | 5.47 |
| > 30000 | > 10000 | – | > 100000 | > 100000 | CCOC(=O)c1cnc(NN2CCOCC2)n2nc(-c3ccco3)nc12 | – | – |
